Experimental data published in ChEMBL document CHEMBL4627371, “Discovery of novel heat shock protein (Hsp90) inhibitors based on luminespib with potent antitumor activity” (Bioorg Med Chem Lett, 2020).

What was measured:
Heat shock protein HSP90 [1] = molecular target: T1, Heat shock protein HSP90 (Homo sapiens, UniProt P07900+P08238); experiment: Inhibition of HSP90 (unknown origin) assessed as HER2 degradation by cell-based assay
Heat shock protein HSP90 [2] = molecular target: T1, Heat shock protein HSP90; experiment: Inhibition of HSP90 ATPase activity (unknown origin); assay type: protein assay
A2780 [3] = experiment: Cytotoxicity against human A2780 cells assessed as cell growth inhibition; assay type: functional, cell-based
HCT-116 = experiment: Cytotoxicity against human HCT116 cells assessed as cell growth inhibition; assay type: functional, cell-based
[4] = Toxicity in BALB/c nu/nu mouse xenografted with human A2780 cells assessed as mouse death at 50 mg/kg, iv administered 3 times a week for 2 weeks starting from 5 to 6 days post tumor inoculation; assay type: organism-based; conditions: in vivo
How it was run: (§1)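 Human A2780 ovarian adenocarcinoma cells were cultured and implanted into BALB/c-nu/nude mice, n = 6 per group. Tumor size and volume were measured 5 or 6 days later. Compounds were suspended in 1% carboxymethyl cellulose and given intravenously. Deaths and body weight were monitored. Tumor growth inhibition = [1 − (mean treated tumor volume)/(mean control tumor volume)] × 100%.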

NCI-H1975 [5] = experiment: Antitumor activity against human NCI-H1975 cells xenografted in BALB/c athymic nu/nu mouse assessed as tumor growth inhibition at 200 mg/kg, iv administered once a week for 3 weeks relative to control; assay type: functional; conditions: 504 h, read-out: TGI
How it was run: (§2)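 Athymic BALB/c-nu/nude mice bearing NCI-H1975 human lung carcinoma xenografts, n = 6 per group. Compounds were given i.v. at 200 mg/kg once weekly for three weeks. Deaths and body weight loss were recorded. Tumor growth inhibition was calculated from mean treated versus mean control tumor volumes.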

[6] = Toxicity in BALB/c athymic nu/nu mouse xenografted with human NCI-H1975 cells assessed as effect on body weight at 200 mg/kg, iv administered once a week for 3 weeks; assay type: organism-based; conditions: in vivo, 504 h; how it was run: as §2
[7] = Toxicity in BALB/c athymic nu/nu mouse xenografted with human NCI-H1975 cells assessed as mouse death at 200 mg/kg, iv administered once a week for 3 weeks; assay type: organism-based; conditions: in vivo, 504 h; how it was run: as §2
[8] = Toxicity in BALB/c nu/nu mouse xenografted with human A2780 cells assessed as effect on body weight at 50 mg/kg, iv administered 3 times a week for 2 weeks starting from 5 to 6 days post tumor inoculation; assay type: organism-based; conditions: in vivo; how it was run: as §1
A2780 [9] = experiment: Antitumor activity against human A2780 cells xenografted in BALB/c nu/nu mouse assessed as tumor growth inhibition at 50 mg/kg, iv administered 3 times a week for 2 weeks starting from 5 to 6 days post tumor inoculation relative to control; assay type: functional; conditions: read-out: TGI; how it was run: as §1
[10] = Toxicity in BALB/c nu/nu mouse xenografted with human A2780 cells assessed as effect on body weight at 50 mg/kg, iv administered 3 times a week for 3 weeks starting from 5 to 6 days post tumor inoculation; assay type: organism-based; conditions: in vivo; how it was run: as §1
A2780 [11] = experiment: Antitumor activity against human A2780 cells xenografted in BALB/c nu/nu mouse assessed as tumor growth inhibition at 50 mg/kg, iv administered 3 times a week for 3 weeks starting from 5 to 6 days post tumor inoculation relative to control; assay type: functional; conditions: read-out: TGI; how it was run: as §1
[12] = Toxicity in BALB/c nu/nu mouse xenografted with human A2780 cells assessed as mouse death at 50 mg/kg, iv administered 3 times a week for 3 weeks starting from 5 to 6 days post tumor inoculation; assay type: organism-based; conditions: in vivo; how it was run: as §1
[13] = Toxicity in BALB/c athymic nu/nu mouse xenografted with human NCI-H1975 cells assessed as effect on body weight at 150 mg/kg, iv administered once a week for 3 weeks; assay type: organism-based; conditions: in vivo, 504 h
[14] = Toxicity in BALB/c athymic nu/nu mouse xenografted with human NCI-H1975 cells assessed as mouse death at 150 mg/kg, iv administered once a week for 3 weeks; assay type: organism-based; conditions: in vivo, 504 h
NCI-H1975 [15] = experiment: Antitumor activity against human NCI-H1975 cells xenografted in BALB/c athymic nu/nu mouse assessed as tumor growth inhibition at 150 mg/kg, iv administered once a week for 3 weeks relative to control; conditions: 504 h, read-out: TGI

With CCNC(=O)c1noc(-c2cc(C(C)C)c(O)cc2O)c1-c1cc(C(N)=O)no1 the IC50 (Heat shock protein HSP90 [1]) was 52 nM, the IC50 (Heat shock protein HSP90 [2]) was 657 nM and the IC50 (A2780 [3]) was 15 nM. For the same molecule, the IC50 (HCT-116) was 79 nM.
With CCNC(=O)c1noc(-c2cc(C(C)C)c(O)cc2O)c1-c1cc(CN2CCCCC2)no1 the IC50 (Heat shock protein HSP90 [1]) was 62 nM, the IC50 (Heat shock protein HSP90 [2]) was 752 nM and the IC50 (A2780 [3]) was 62 nM. It also gave an IC50 (HCT-116) of 93 nM.
Molecule CCNC(=O)c1noc(-c2cc(C(C)C)c(O)cc2O)c1-c1cc(CN(C)C)no1 has an IC50 (Heat shock protein HSP90 [1]) of 33 nM, an IC50 (Heat shock protein HSP90 [2]) of 490 nM and an IC50 (A2780 [3]) of 31 nM. It also gave an IC50 (HCT-116) of 92 nM.
For CCNC(=O)c1noc(-c2cc(C(C)C)c(O)cc2O)c1-c1cn[nH]c1, the Activity [4] was “Non-Toxic”, the inhibition in vivo at 200 mg/kg (NCI-H1975 [5]) was 55.4% and the IC50 (Heat shock protein HSP90 [1]) was 13 nM. The Activity [6] was “Non-Toxic”, the Activity [7] was “Non-Toxic” and the IC50 (Heat shock protein HSP90 [2]) was 469 nM. For the same molecule, the IC50 (A2780 [3]) was 38 nM, the IC50 (HCT-116) was 43 nM and the Activity [8] was “Non-Toxic”. It also gave an inhibition in vivo at 50 mg/kg (A2780 [9]) of 47.6%.
CCNC(=O)c1noc(-c2cc(C(C)C)c(O)cc2O)c1-c1cc(CN2CCCC2)no1 gave an IC50 (Heat shock protein HSP90 [1]) of 38 nM, an IC50 (Heat shock protein HSP90 [2]) of 686 nM and an IC50 (A2780 [3]) of 55 nM. The IC50 (HCT-116) was 51 nM.
Work on CCNC(=O)c1noc(-c2cc(C(C)C)c(O)cc2O)c1-c1cc(CF)no1 yielded an IC50 (Heat shock protein HSP90 [1]) of 27 nM, an IC50 (Heat shock protein HSP90 [2]) of 410 nM and an IC50 (A2780 [3]) of 28 nM. It also gave an IC50 (HCT-116) of 63 nM.
Molecule CCNC(=O)c1noc(-c2cc(C(C)C)c(O)cc2O)c1-c1cc(C(=O)NC)no1 has an IC50 (Heat shock protein HSP90 [1]) of 24 nM, an IC50 (Heat shock protein HSP90 [2]) of 489 nM and an IC50 (A2780 [3]) of 100 nM. For the same molecule, the IC50 (HCT-116) was 124 nM.
For CCNC(=O)c1noc(-c2cc(C(C)C)c(O)cc2O)c1-c1ccn(C(C)C)n1, the Activity [4] was “Non-Toxic”, the IC50 (Heat shock protein HSP90 [1]) was 14 nM and the IC50 (Heat shock protein HSP90 [2]) was 543 nM. For the same molecule, the IC50 (A2780 [3]) was 45 nM, the IC50 (HCT-116) was 19 nM and the Activity [8] was “Non-Toxic”. The inhibition in vivo at 50 mg/kg (A2780 [9]) was 49.8%.
In the case of CCNC(=O)c1noc(-c2cc(C(C)C)c(O)cc2O)c1-c1cc[nH]n1, the Activity [4] is reported as “Non-Toxic”, the IC50 (Heat shock protein HSP90 [1]) is reported as 45 nM and the IC50 (Heat shock protein HSP90 [2]) is reported as 524 nM. For the same molecule, the IC50 (A2780 [3]) was 33 nM, the IC50 (HCT-116) was 36 nM and the Activity [8] was “Non-Toxic”. The inhibition in vivo at 50 mg/kg (A2780 [9]) was 46.4%.
For CCNC(=O)c1noc(-c2cc(C(C)C)c(O)cc2O)c1-c1cc(CO)no1, the inhibition in vivo at 200 mg/kg (NCI-H1975 [5]) was 50.9%, the Activity [10] was “Non-Toxic” and the IC50 (Heat shock protein HSP90 [1]) was 42 nM. For the same molecule, the Activity [6] was “Non-Toxic”, the Activity [7] was “Non-Toxic” and the IC50 (Heat shock protein HSP90 [2]) was 279 nM. It also gave an inhibition in vivo at 50 mg/kg (A2780 [11]) of 47%, an IC50 (A2780 [3]) of 5 nM and an IC50 (HCT-116) of 13 nM. For the same molecule, the Activity [12] was “Non-Toxic”.
CCNC(=O)c1noc(-c2cc(C(C)C)c(O)cc2O)c1-c1cc(CNC(C)C)no1 gave an IC50 (Heat shock protein HSP90 [1]) of 18 nM, an IC50 (Heat shock protein HSP90 [2]) of 521 nM and an IC50 (A2780 [3]) of 38 nM. It also gave an IC50 (HCT-116) of 109 nM.
For CCNCc1cc(-c2c(C(=O)NCC)noc2-c2cc(C(C)C)c(O)cc2O)on1, the Activity [4] was “Non-Toxic”, the IC50 (Heat shock protein HSP90 [1]) was 23 nM and the IC50 (Heat shock protein HSP90 [2]) was 475 nM. The IC50 (A2780 [3]) was 45 nM, the IC50 (HCT-116) was 45 nM and the Activity [8] was “Non-Toxic”. For the same molecule, the inhibition in vivo at 50 mg/kg (A2780 [9]) was 40.3%.
For CCNC(=O)c1cc(-c2c(C(=O)NCC)noc2-c2cc(C(C)C)c(O)cc2O)on1, the inhibition in vivo at 200 mg/kg (NCI-H1975 [5]) was 44%, the Activity [10] was “Non-Toxic” and the IC50 (Heat shock protein HSP90 [1]) was 28 nM. The Activity [6] was “Non-Toxic”, the Activity [7] was “Non-Toxic” and the IC50 (Heat shock protein HSP90 [2]) was 284 nM. The inhibition in vivo at 50 mg/kg (A2780 [11]) was 52%, the IC50 (A2780 [3]) was 43 nM and the IC50 (HCT-116) was 14 nM. The Activity [12] was “Non-Toxic”.
CCNC(=O)c1noc(-c2cc(C(C)C)c(O)cc2O)c1-c1cc(CN2CCSCC2)no1 showed an IC50 (Heat shock protein HSP90 [1]) of 38 nM, an IC50 (Heat shock protein HSP90 [2]) of 440 nM and an IC50 (A2780 [3]) of 64 nM. It also gave an IC50 (HCT-116) of 67 nM.
For CCNC(=O)c1noc(-c2cc(C(C)C)c(O)cc2O)c1-c1cc(CN(CC)CC)no1, the Activity [4] was “Non-Toxic”, the IC50 (Heat shock protein HSP90 [1]) was 52 nM and the IC50 (Heat shock protein HSP90 [2]) was 468 nM. The IC50 (A2780 [3]) was 78 nM, the IC50 (HCT-116) was 38 nM and the Activity [8] was “Non-Toxic”. The inhibition in vivo at 50 mg/kg (A2780 [9]) was 12.8%.
In the case of CCNC(=O)c1noc(-c2cc(C(C)C)c(O)cc2O)c1-c1ccc(CN2CCOCC2)cc1 [LUMINESPIB], the Activity [10] is reported as “Non-Toxic”, the Activity [13] is reported as “Non-Toxic” and the inhibition in vivo at 50 mg/kg (A2780 [11]) is reported as 48%. The IC50 (A2780 [3]) was 6 nM, the IC50 (HCT-116) was 20 nM and the Activity [14] was “Non-Toxic”. For the same molecule, the Activity [12] was “Non-Toxic” and the inhibition in vivo at 150 mg/kg (NCI-H1975 [15]) was 43.5%.
